Data: PMC9064050 (RSC Advances, 2019)
Converted amounts (≈) assume the structure as drawn.

How the values were obtained:
CT-DNA [1] = assay: Nuclease activity by gel electrophoresis in presence of H2O2; format: biochemical; details: CT-DNA + H2O2, agarose gel
Outline: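 Chemical nuclease assay: CT-DNA with test compound plus H2O2 in Tris–HCl buffer, pH 7.2. Products run on agar gel electrophoresis and imaged under a UV transilluminator. Band migration compared with a DNA + H2O2 control.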

CT-DNA [2] = assay: DNA binding by electronic absorption titration; details: Wolfe–Shimmer method; 298 K, pH 7.2
Outline: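 UV-Vis titration at a fixed complex concentration of 100 μM in 5 mM Tris–HCl/50 mM NaCl, pH 7.2, 25 °C. CT-DNA varied 0–150 μM, with [DNA] expressed in base pairs. Kb (Wolfe–Shimmer) taken as the slope-to-intercept ratio of [DNA]/(εa−εf) vs [DNA].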

[3] = biological target: bovine serum albumin (BSA) (Bos taurus, UniProt P02769); assay: BSA binding assay by absorption titration
Chain of bovine serum albumin (BSA) (P02769 25-607): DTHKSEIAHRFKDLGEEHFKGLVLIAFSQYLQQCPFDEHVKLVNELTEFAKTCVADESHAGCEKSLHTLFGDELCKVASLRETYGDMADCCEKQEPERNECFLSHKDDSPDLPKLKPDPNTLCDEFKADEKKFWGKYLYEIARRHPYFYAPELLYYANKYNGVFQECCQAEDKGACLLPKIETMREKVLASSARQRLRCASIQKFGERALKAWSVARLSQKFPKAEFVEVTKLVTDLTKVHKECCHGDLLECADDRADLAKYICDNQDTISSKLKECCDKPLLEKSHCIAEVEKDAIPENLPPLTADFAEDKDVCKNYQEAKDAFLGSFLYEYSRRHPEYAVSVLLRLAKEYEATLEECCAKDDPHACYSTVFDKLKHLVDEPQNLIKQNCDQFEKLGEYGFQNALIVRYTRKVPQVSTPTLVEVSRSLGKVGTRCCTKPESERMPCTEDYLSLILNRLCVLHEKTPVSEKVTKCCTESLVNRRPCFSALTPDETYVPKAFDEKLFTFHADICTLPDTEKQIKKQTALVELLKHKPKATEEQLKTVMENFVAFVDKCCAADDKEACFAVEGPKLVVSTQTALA

CT-DNA [4] = assay: DNA thermal denaturation by absorption; format: binding
EB–DNA = assay: Competitive binding
Outline: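 EB displacement fluorescence titration: CT-DNA 100 μM with EB in 50 mM Tris–HCl/1 mM NaCl buffer (pH 7.2), test compound 0–120 μM. Emission at 610 nm. KSV and Kq from Stern–Volmer (τ0 = 10^−8 s); Kass and n from log(F0−F)/F vs log[Q]; KLB from 1/(F0−F) vs 1/[Q]; KSC and n from Scatchard. Kapp from KEB[EB] = Kapp[compound] at 50% EB-fluorescence loss (KEB = 10^7 M−1, EB 50 μM).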

[5] = DPPH radical scavenging assay; details: 240 µM, 517 nm
Outline: (§1)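 Absorbance read at 517 nm (DPPH), 230 nm (hydroxyl), 590 nm (superoxide), 546 nm (nitric oxide) and 700 nm (FRAP). FRAP measures the rise in absorbance from Fe3+→Fe2+ reduction with ferricyanide. IC50 taken from % inhibition vs concentration plots.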

[6] = Hydroxyl radical scavenging assay; details: 240 µM, 230 nm
Outline: as §1

[7] = Superoxide scavenging assay; details: 240 µM, 590 nm
Outline: as §1

[8] = Nitric oxide scavenging assay; details: 240 µM, 546 nm
Outline: as §1

[9] = Ferric reducing antioxidant power; details: 240 µM, 700 nm
Outline: as §1

Escherichia coli = assay: Kirby–Bauer agar disc diffusion; format: cell-based; details: A = (−) Escherichia coli
Outline: (§2)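 Kirby–Bauer disc diffusion on Mueller–Hinton agar (pH 7.2, autoclaved 121 °C for 15 min, ~4 mm deep, held 2–8 °C for 24 h). Plates spread with 24 h cultures. 6 mm discs loaded with 20 μL of 100 μM test compound. Bacteria incubated at 37 °C for 48 h; fungi at 22 °C for 7 days. Clear-zone diameter measured by ruler; % inhibition by eqn (20) against 6 mm control.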

[10] = test system: Salmonella enteric serovar typhi; assay: Kirby–Bauer agar disc diffusion; format: cell-based; details: B = (−)Salmonella enteric serovar typhi
Outline: as §2

[11] = test system: Chromobacterium violaceum; assay: Kirby–Bauer agar disc diffusion; format: cell-based; details: C = (−)Chromobacterium violaceum
Outline: as §2

Pseudomonas aeruginosa = assay: Kirby–Bauer agar disc diffusion; format: cell-based; details: D = (−)Pseudomonas aeruginosa
Outline: as §2

Shigella flexneri = assay: Kirby–Bauer agar disc diffusion; format: cell-based; details: E = (−)Shigella flexneri
Outline: as §2

Staphylococcus aureus = assay: Kirby–Bauer agar disc diffusion; format: cell-based; details: F = (+)Staphylococcus aureus
Outline: as §2

Bacillus cereus = assay: Kirby–Bauer agar disc diffusion; format: cell-based; details: G = (+)Bacillus cereus
Outline: as §2

Aspergillus niger = assay: Kirby–Bauer agar disc diffusion; format: cell-based; details: H = Aspergillus niger
Outline: as §2

Candida albicans = assay: Kirby–Bauer agar disc diffusion; format: cell-based; details: I = Candida albicans
Outline: as §2

Mucor indicus = assay: Kirby–Bauer agar disc diffusion; format: cell-based; details: J = Mucor indicus
Outline: as §2

human lung cancer (A549) = assay: In vitro anticancer MTT assay; format: cell-based; details: 50% cell death following 72 h exposure
Outline: (§3)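 MTT viability: cells seeded at 1 × 10^5 per well and incubated 24 h at 37 °C, 5% CO2. Treated with test compound at 10–100 μg mL−1 (from DMSO). Medium removed, wells PBS-washed, RPMI-1640 plus MTT (5 mg mL−1 solution) added for 4 h at 37 °C. Formazan dissolved in DMSO, read at 570 nm. Triplicate wells; IC50 from % viability; cisplatin as reference.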

liver cancer (HepG2) = assay: In vitro anticancer MTT assay; format: cell-based, human; details: 50% cell death following 72 h exposure
Outline: as §3

breast (MCF-7) = assay: In vitro anticancer MTT assay; format: cell-based, human; details: 50% cell death following 72 h exposure
Outline: as §3

[12] = test system: normal human dermal fibroblast (NHDF); assay: MTT assay on normal cells; format: cell-based; details: normal cell line; 50% cell death following 72 h exposure
Outline: as §3

[13] = 20 μL of 100 μM per disc, control 6 mm

## Oc1ccc(Br)cc1C=NCCN1CCOCC1 [HL, 2-(-(2-morpholinoethylimino)methyl)-4-bromophenol]
CT-DNA [1]
  DNA cleavage efficacy: inactive
CT-DNA [2]
  Kb, WS method (intrinsic DNA binding constant): 10000 M⁻¹
[3]; BSA absorption, pH 7.2, 25 °C
  Chromism (%H), hyperchromism: 34.27%
[3]; blue-shift of BSA band, pH 7.2, 25 °C
  Δλ (nm), bound vs free: 02 nm
[3]; from Kapp
  Gibb's free energy change: -5.595 kcal/mol
CT-DNA [4]
  Binding constant Kr at 298 K: 10038 M⁻¹
EB–DNA
  KLB (Lineweaver–Burk binding constant): 1498 M⁻¹
  KSV (Stern–Volmer binding constant), Method-I: 4658 M⁻¹
  Kass (association binding constant), Stern–Volmer Method-II: 1924 M⁻¹
EB–DNA; KEB[EB] = Kapp[compound], 50% reduction of EB fluorescence
  Apparent binding constant Kapp: 269932 M⁻¹
EB–DNA; Scatchard analysis
  KSC (Scatchard binding constant): 10942 M⁻¹
[5]
  % Inhibition, DPPH: 50.64%
[6]
  % Inhibition, hydroxyl radical: 51.78%
[7]
  % Inhibition, superoxide: 50.62%
[8]
  % Inhibition, nitric oxide: 50.20%
[9]
  % Inhibition, ferric reducing power: 54.29%
Escherichia coli; 20 μL of 100 μM per disc, control (DMSO) = 6 mm
  diameter of clear zone inhibition: 14 mm
Escherichia coli; from zone diameter, eqn (20)
  inhibition%: 57%
[10]; [13]
  diameter of clear zone inhibition: 12 mm
[10]; eqn (20)
  inhibition%: 50%
[11]; [13]
  diameter of clear zone inhibition: 12 mm
[11]; eqn (20)
  inhibition%: 50%
Pseudomonas aeruginosa; [13]
  diameter of clear zone inhibition: 12 mm
Pseudomonas aeruginosa; eqn (20)
  inhibition%: 50%
Shigella flexneri; [13]
  diameter of clear zone inhibition: 17 mm
Shigella flexneri; eqn (20)
  inhibition%: 65%
Staphylococcus aureus; [13]
  diameter of clear zone inhibition: 10 mm
Staphylococcus aureus; eqn (20)
  inhibition%: 40%
Bacillus cereus; [13]
  diameter of clear zone inhibition: 10 mm
Bacillus cereus; eqn (20)
  inhibition%: 40%
Aspergillus niger; [13]
  diameter of clear zone inhibition: 25 mm
Aspergillus niger; eqn (20)
  inhibition%: 76%
Candida albicans; [13]
  diameter of clear zone inhibition: 12 mm
Candida albicans; eqn (20)
  inhibition%: 50%
Mucor indicus; [13]
  diameter of clear zone inhibition: 17 mm
Mucor indicus; eqn (20)
  inhibition%: 65%
Human lung cancer (A549)
  IC50 A549: 31.74 µg/mL (≈ 101 µM)
Liver cancer (HepG2)
  IC50 HepG2: 27.48 µg/mL (≈ 87.7 µM)
Breast (MCF-7)
  IC50 MCF-7: 26.67 µg/mL (≈ 85.2 µM)
[12]
  IC50 NHDF: 66.72 µg/mL (≈ 213 µM)
